Counter-ions that a name gives are not always drawn.
What was measured:
[1] = target: T1, CYP2J2 (Homo sapiens, UniProt P51589); assay: in vitro
T1 sequence (P51589 whole entry): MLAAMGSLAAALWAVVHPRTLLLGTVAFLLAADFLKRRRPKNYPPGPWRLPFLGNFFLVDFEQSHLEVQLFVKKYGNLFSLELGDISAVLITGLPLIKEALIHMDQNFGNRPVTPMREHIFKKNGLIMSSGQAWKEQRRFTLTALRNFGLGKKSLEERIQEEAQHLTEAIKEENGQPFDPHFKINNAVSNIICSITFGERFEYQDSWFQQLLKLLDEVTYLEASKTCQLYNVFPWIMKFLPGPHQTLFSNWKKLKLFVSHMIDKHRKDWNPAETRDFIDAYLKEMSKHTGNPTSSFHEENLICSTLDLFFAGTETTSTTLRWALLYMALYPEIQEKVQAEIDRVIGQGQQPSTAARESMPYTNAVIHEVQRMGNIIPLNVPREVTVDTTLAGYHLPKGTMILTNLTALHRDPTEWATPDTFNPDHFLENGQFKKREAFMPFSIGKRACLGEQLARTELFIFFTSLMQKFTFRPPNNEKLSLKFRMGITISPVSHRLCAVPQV

[2] = target: T1, CYP2J2; assay: in vitro; remark: listed apart in the source
[3] = target: T2, Cytochrome P450 2J2 (Homo sapiens, UniProt P51589); assay: Drug metabolism in human liver microsomes assessed as CYP2J2-mediated compound formation treated with amiodarone at 1 uM after 5 to 45 mins by LC-MS/MS analysis; format: ADME
T2 sequence (P51589 whole entry): T1 sequence (P51589 whole entry)

[4] = target: T2, Cytochrome P450 2J2; assay: Drug metabolism assessed as recombinant CYP2J2 (unknown origin)-mediated compound formation treated with amiodarone at 1 uM after 5 to 45 mins by LC-MS/MS analysis; format: ADME; conditions: recombinant enzyme
In short: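 Preincubated, then started with NADPH-regenerating system (1 mM NADPH final). Aliquots taken at 0, 5, 10, 20, 30, 45 min and quenched in acetonitrile with internal standard. No-NADPH controls included. Products measured by LC-MS/MS.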

[5] = Retention time in potassium phosphate buffer treated with amiodarone hydrochloride at 30 uM by HPLC analysis; format: physicochemical
[6] = target: T3, Cytochrome P450 1A2 (Homo sapiens, UniProt P05177)
T3 sequence (P05177 whole entry): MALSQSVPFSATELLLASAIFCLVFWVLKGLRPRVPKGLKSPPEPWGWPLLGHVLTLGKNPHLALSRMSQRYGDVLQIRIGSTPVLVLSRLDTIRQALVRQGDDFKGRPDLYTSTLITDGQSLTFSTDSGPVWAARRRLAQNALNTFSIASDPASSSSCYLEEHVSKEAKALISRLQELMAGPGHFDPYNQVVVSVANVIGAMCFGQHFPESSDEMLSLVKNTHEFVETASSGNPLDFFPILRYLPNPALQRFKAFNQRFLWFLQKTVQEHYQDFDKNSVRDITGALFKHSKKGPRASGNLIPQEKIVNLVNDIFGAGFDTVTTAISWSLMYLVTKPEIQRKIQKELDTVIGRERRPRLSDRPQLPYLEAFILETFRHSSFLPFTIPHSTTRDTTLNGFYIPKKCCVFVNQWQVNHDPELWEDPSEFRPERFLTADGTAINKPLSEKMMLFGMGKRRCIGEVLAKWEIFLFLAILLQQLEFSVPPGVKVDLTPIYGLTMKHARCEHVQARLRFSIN

[7] = target: T4, Cytochrome P450 2C8 (Homo sapiens, UniProt P10632)
T4 sequence (P10632 whole entry): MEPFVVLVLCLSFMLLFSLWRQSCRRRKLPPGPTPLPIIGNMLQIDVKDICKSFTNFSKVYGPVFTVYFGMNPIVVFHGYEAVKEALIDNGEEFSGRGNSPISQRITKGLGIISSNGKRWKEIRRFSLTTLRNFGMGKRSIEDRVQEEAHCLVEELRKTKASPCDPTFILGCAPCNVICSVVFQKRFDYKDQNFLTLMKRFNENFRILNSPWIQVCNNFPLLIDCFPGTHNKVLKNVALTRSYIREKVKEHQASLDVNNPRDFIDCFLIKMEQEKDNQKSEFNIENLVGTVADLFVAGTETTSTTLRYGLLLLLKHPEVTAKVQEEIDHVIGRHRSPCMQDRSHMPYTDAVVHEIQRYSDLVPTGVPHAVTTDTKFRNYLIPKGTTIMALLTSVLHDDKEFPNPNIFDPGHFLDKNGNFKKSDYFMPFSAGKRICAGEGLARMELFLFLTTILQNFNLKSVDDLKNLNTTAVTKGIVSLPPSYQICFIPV

[8] = target: Cytochrome P450 2D6 (Homo sapiens, UniProt P10635)
Cytochrome P450 2D6, sequence (P10635 whole entry): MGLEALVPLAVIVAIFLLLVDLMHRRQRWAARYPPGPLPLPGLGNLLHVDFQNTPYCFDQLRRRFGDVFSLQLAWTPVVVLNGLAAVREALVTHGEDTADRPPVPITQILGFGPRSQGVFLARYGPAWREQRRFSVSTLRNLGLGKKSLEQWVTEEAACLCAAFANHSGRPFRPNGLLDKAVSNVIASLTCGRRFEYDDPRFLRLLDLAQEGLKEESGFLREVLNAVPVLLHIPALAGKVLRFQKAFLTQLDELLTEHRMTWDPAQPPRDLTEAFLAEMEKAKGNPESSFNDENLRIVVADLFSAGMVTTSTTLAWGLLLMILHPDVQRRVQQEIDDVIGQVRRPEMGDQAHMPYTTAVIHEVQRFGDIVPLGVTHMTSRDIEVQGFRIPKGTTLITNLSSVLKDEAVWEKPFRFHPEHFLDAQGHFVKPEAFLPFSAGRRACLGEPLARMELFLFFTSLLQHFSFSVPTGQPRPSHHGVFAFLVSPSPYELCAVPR

[9] = target: Cytochrome P450 2C9 (Homo sapiens, UniProt P11712)
Cytochrome P450 2C9, sequence (P11712 whole entry): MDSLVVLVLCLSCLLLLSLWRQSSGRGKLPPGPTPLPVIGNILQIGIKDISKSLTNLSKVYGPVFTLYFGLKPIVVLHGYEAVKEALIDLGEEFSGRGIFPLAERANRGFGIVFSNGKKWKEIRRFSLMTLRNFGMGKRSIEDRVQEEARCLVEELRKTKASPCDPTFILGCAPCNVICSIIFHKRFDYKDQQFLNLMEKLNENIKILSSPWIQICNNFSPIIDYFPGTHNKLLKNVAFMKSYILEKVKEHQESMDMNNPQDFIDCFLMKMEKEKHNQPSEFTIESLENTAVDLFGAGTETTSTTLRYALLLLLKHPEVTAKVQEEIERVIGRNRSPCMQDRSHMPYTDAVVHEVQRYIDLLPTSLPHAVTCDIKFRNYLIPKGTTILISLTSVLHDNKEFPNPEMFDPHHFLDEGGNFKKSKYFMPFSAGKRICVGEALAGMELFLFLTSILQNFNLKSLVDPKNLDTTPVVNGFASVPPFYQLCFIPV

[10] = target: Cytochrome P450 2C19 (Homo sapiens, UniProt P33261)
Cytochrome P450 2C19, sequence (P33261 whole entry): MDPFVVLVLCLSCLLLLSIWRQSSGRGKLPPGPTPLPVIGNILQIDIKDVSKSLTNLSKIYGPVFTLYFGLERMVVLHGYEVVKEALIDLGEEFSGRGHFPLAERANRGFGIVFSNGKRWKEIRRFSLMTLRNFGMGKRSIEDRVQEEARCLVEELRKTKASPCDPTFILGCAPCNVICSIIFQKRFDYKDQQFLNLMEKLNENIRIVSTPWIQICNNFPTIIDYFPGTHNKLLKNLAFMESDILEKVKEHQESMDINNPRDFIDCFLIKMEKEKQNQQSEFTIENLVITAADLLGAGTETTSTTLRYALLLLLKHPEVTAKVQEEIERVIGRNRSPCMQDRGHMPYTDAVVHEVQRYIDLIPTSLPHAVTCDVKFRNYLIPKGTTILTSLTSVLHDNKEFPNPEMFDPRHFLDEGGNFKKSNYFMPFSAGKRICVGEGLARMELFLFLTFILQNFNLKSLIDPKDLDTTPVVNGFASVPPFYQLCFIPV

[11] = recombinant CYP2J2, probe astemizole (O-demethylation)
[12] = recombinant CYP2J2, probe terfenadine (hydroxylation)

## CCOC(=O)[C@H](CCc1ccccc1)N[C@@H](C)C(=O)N1Cc2ccccc2C[C@H]1C(=O)O
[1]; [11]
  activity at 5 min, 30 µM: 64.1%
[2]; [12]
  activity at 5 min, 30 µM: 51.4%

## CCN(CC)CCOc1c(I)cc(C(=O)c2c(CCCCO)oc3ccccc23)cc1I
[3]
  Drug metabolism: metabolite_detected
[4]
  Drug metabolism: metabolite_detected
[5]
  Retention_time: 12.7 min

## COc1ccc(CCN(C)CCCC(C#N)(c2ccc(OC)c(OC)c2)C(C)C)cc1OC (stereo not drawn)
[1]; [11]
  activity at 5 min, 30 µM: 69.1%
[2]; [12]
  activity at 5 min, 30 µM: 1.3%
[6]
  IC50: > 30 µM

## O[C@@H](c1cc(C(F)(F)F)nc2c(C(F)(F)F)cccc12)[C@H]1CCCCN1 (relative stereo) [(S,R)-MEFLOQUINE]
[1]; [11]
  activity at 5 min, 30 µM: 44.6%
[2]; [12]
  activity at 5 min, 30 µM: 22.4%
[7]
  IC50: > 30 µM

## CCCSc1ccc2nc(NC(=O)OC)[nH]c2c1 [ALBENDAZOLE]
[8]
  IC50: > 30 µM
[9]
  IC50: > 30 µM
[7]
  IC50: > 30 µM
[10]
  IC50: > 30 µM
[6]
  IC50: > 30 µM

## CCN(CC)Cc1cc(Nc2ccnc3cc(Cl)ccc23)ccc1O [AMODIAQUINE]
[1]; [11]
  activity at 5 min, 30 µM: 7.7%
[2]; [12]
  activity at 5 min, 30 µM: 22.5%

## CC(C)COCC(CN(Cc1ccccc1)c1ccccc1)N1CCCC1 (stereo not drawn) [BEPRIDIL]
[8]
  IC50: > 30 µM
[7]
  IC50: > 30 µM
[6]
  IC50: > 30 µM

## CCCC1O[C@@H]2C[C@H]3[C@@H]4CCC5=CC(=O)C=C[C@]5(C)[C@H]4[C@@H](O)C[C@]3(C)[C@]2(C(=O)CO)O1 (stereo partly drawn) [BUDESONIDE]
[2]; [12]
  activity at 5 min, 30 µM: 50.8%

## CCN(CC)CCOc1ccc(C(=C(Cl)c2ccccc2)c2ccccc2)cc1 [CLOMIPHENE]
[1]; [11]
  activity at 5 min, 30 µM: 109%
[2]; [12]
  activity at 5 min, 30 µM: 44.2%

## Clc1ccccc1C(c1ccccc1)(c1ccccc1)n1ccnc1 [CLOTRIMAZOLE]
[8]
  IC50: 0.883 µM
[1]; [11]
  activity at 5 min, 30 µM: 5.6%
[9]
  IC50: 0.136 µM
[2]; [12]
  activity at 5 min, 30 µM: 14.1%
[10]
  IC50: 7.41 µM

## CN(C)CCC=C1c2ccccc2C=Cc2ccccc21 [CYCLOBENZAPRINE]
[1]; recombinant enzyme
  activity at 5 min, 30 µM: 65.9%
[2]; recombinant enzyme
  activity at 5 min, 30 µM: 48.9%

## C#C[C@]1(O)CC[C@H]2[C@@H]3CCC4=Cc5oncc5C[C@]4(C)[C@H]3CC[C@@]21C [DANAZOL]
[1]; [11]
  activity at 5 min, 30 µM: 8%
[2]; [12]
  activity at 5 min, 30 µM: 1.6%
[7]
  IC50: 1.95 µM
[6]
  IC50: > 30 µM

## O=c1[nH]c2ccccc2n1CCCN1CCC(n2c(=O)[nH]c3cc(Cl)ccc32)CC1 [DOMPERIDONE]
[1]; [11]
  activity at 5 min, 30 µM: 50.5%
[2]; [12]
  activity at 5 min, 30 µM: 43.5%

## CNCCC(Oc1ccc(C(F)(F)F)cc1)c1ccccc1 (stereo not drawn) [FLUOXETINE]
[1]; recombinant enzyme
  activity at 5 min, 30 µM: 87%
[2]; recombinant enzyme
  activity at 5 min, 30 µM: 44.3%

## COCCCC/C(=N\OCCN)c1ccc(C(F)(F)F)cc1 [FLUVOXAMINE]
[1]; [11]
  activity at 5 min, 30 µM: 54.4%
[2]; [12]
  activity at 5 min, 30 µM: 48.7%

## O=C(CCCN1CCC(O)(c2ccc(Cl)cc2)CC1)c1ccc(F)cc1 [HALOPERIDOL]
[1]; [11]
  activity at 5 min, 30 µM: 14.7%
[2]; [12]
  activity at 5 min, 30 µM: 15.6%

## COC(=O)C1=C(C)NC(C)=C(C(=O)OC(C)C)C1c1cccc2nonc12 (stereo not drawn) [ISRADIPINE]
[1]; [11]
  activity at 5 min, 30 µM: 13.6%
[2]; [12]
  activity at 5 min, 30 µM: 23.7%
[6]
  IC50: 28.3 µM

## CC(=O)N1CCN(c2ccc(OCC3COC(Cn4ccnc4)(c4ccc(Cl)cc4Cl)O3)cc2)CC1 (stereo not drawn) [KETOCONAZOLE]
[1]; [11]
  activity at 5 min, 30 µM: 5.4%
[2]; [12]
  activity at 5 min, 30 µM: 5.8%

## Cc1c(OCC(F)(F)F)ccnc1C[S+]([O-])c1nc2ccccc2[nH]1 (stereo not drawn) [LANSOPRAZOLE]
[8]
  IC50: 2.9 µM
[1]; [11]
  activity at 5 min, 30 µM: 71.1%
[9]
  IC50: 19.2 µM
[2]; [12]
  activity at 5 min, 30 µM: 0.7%
[7]
  IC50: 5.75 µM
[10]
  IC50: 13.4 µM
[6]
  IC50: 6.46 µM

## CCOC(=O)N1CCC(=C2c3ccc(Cl)cc3CCc3cccnc32)CC1 [LORATADINE]
[1]; recombinant enzyme
  activity at 5 min, 30 µM: 4%
[2]; recombinant enzyme
  activity at 5 min, 30 µM: 11.4%
[7]
  IC50: 2.95 µM

## CC[C@H](C)C(=O)O[C@H]1C[C@@H](C)C=C2C=C[C@H](C)[C@H](CC[C@@H]3C[C@@H](O)CC(=O)O3)[C@H]21 [LOVASTATIN]
[1]; [11]
  activity at 5 min, 30 µM: 13.6%
[2]; [12]
  activity at 5 min, 30 µM: 37.7%

## CCC(=O)C(CC(C)N(C)C)(c1ccccc1)c1ccccc1 (stereo not drawn) [METHADONE]
[1]; [11]
  activity at 5 min, 30 µM: 123%
[2]; [12]
  activity at 5 min, 30 µM: 43%

## Clc1ccc(COC(Cn2ccnc2)c2ccc(Cl)cc2Cl)c(Cl)c1 (stereo not drawn) [MICONAZOLE]
[1]; [11]
  activity at 5 min, 30 µM: 10.1%
[2]; [12]
  activity at 5 min, 30 µM: 3.4%

## COC(=O)C1=C(C)NC(C)=C(C(=O)OCCN(C)Cc2ccccc2)C1c1cccc([N+](=O)[O-])c1 (stereo not drawn) [NICARDIPINE]
[1]; recombinant enzyme
  activity at 5 min, 30 µM: 5.8%
[2]; recombinant enzyme
  activity at 5 min, 30 µM: 8.9%

## CNCCC=C1c2ccccc2CCc2ccccc21 [NORTRIPTYLINE]
[1]; recombinant enzyme
  activity at 5 min, 30 µM: 70.1%
[2]; recombinant enzyme
  activity at 5 min, 30 µM: 45.3%

## COc1ccc2[nH]c([S+]([O-])Cc3ncc(C)c(OC)c3C)nc2c1 (stereo not drawn) [OMEPRAZOLE]
[1]; [11]
  activity at 5 min, 30 µM: 70.5%
[2]; [12]
  activity at 5 min, 30 µM: 46.1%

## Cc1ccccc1C(OCCN(C)C)c1ccccc1 (stereo not drawn) [ORPHENADRINE]
[1]; [11]
  activity at 5 min, 30 µM: 102%
[9]
  IC50: > 30 µM
[2]; [12]
  activity at 5 min, 30 µM: 1.2%
[7]
  IC50: > 30 µM
[10]
  IC50: 24.2 µM
[6]
  IC50: > 30 µM

## Fc1ccc([C@@H]2CCNC[C@H]2COc2ccc3c(c2)OCO3)cc1 [PAROXETINE HYDROCHLORIDE]
[1]; [11]
  activity at 5 min, 30 µM: 39%
[9]
  IC50: > 30 µM
[2]; [12]
  activity at 5 min, 30 µM: 31.6%
[7]
  IC50: > 30 µM
[6]
  IC50: 5.33 µM

## O=c1[nH]c2ccccc2n1C1CCN(CCCC(c2ccc(F)cc2)c2ccc(F)cc2)CC1 [PIMOZIDE]
[1]; [11]
  activity at 5 min, 30 µM: 6.6%
[2]; [12]
  activity at 5 min, 30 µM: 27.3%
[7]
  IC50: > 30 µM
[6]
  IC50: > 30 µM

## O=c1c(O)c(-c2ccc(O)c(O)c2)oc2cc(O)cc(O)c12 [QUERCETIN]
[8]
  IC50: 18.8 µM
[1]; [11]
  activity at 5 min, 30 µM: 44.7%
[2]; [12]
  activity at 5 min, 30 µM: 29.8%

## CC/C(=C(\c1ccccc1)c1ccc(OCCN(C)C)cc1)c1ccccc1 [TAMOXIFEN]
[1]; [11]
  activity at 5 min, 30 µM: 9.1%
[2]; [12]
  activity at 5 min, 30 µM: 11.5%
[7]
  IC50: 14.3 µM

## CSc1ccc2c(c1)N(CCC1CCCCN1C)c1ccccc1S2 (stereo not drawn) [THIORIDAZINE]
[1]; [11]
  activity at 5 min, 30 µM: 12.9%
[2]; [12]
  activity at 5 min, 30 µM: 51.7%
